According to ChEMBL document CHEMBL5724801, “EUbOPEN Chemogenomics Library - Multiplex” (2024):
Values joined by “and” are separate entries in the source; they are usually repeats but may differ in a detail not shown here. Equal entries are not always repeated.

Columns and labels:
[1] = test system: HEK-293T; assay: Multiplex assay against HEK293T; type: toxicity, cell-based; conditions: human
In short: (§1)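 Tubulin, mitochondrial-mass and membrane-permeability phenotypes are per cents of healthy-nucleus cells. Cells were gated by CellPathfinder machine learning into Hoechst high-intensity objects or normal cells, normal cells into healthy, pyknosed or fragmented nuclei, and pyknosed cells into mitotic or apoptotic. Before that, live cells stained at seeding with Hoechst33342, BioTracker Green Microtubule Cytoskeleton Dye, MitoTracker Red and Annexin V Alexa Fluor 680 were imaged on a CQ1 microscope at 37°C and 5% CO2 after compound addition.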

[2] = test system: U2OS; assay: Multiplex assay against U2OS; type: toxicity, cell-based; conditions: human; in short: as §1
[3] = 12 h, 1 µM, compound concentration 1 uM
[4] = 12 h, 10 µM, compound concentration 10 uM
[5] = 24 h, 1 µM, compound concentration 1 uM
[6] = 24 h, 10 µM, compound concentration 10 uM
[7] = 48 h, 1 µM, compound concentration 1 uM
[8] = 48 h, 10 µM, compound concentration 10 uM

`CC(C)c1noc(N2CCC(COc3ccc(-c4ccc(S(C)(=O)=O)cc4)nc3)CC2)n1` [GSK-1292263] was tested, and the “Population Apoptotic (%)” value [1, 3] was 37% and 25%, the “Population Fragmented Nuclei (%)” value [1, 3] was 8% and 6% and the “Population Healthy Nuclei (%)” value [1, 3] was 78% and 86%. The “Population Hoechst High Intensity Objects (%)” value [1, 3] was 5% and 6%, the “Population Membrane Permeable-Phenotype (%)” value [1, 3] was 0% and the “Population Mitochondria Different-Phenotype (%)” value [1, 3] was 42% and 53%. For the same compound, the “Population Mitotic Cells (%)” value [1, 3] was 62% and 74%, the “Population Normal (%)” value [1, 3] was 94% and 93% and the “Population Pyknosed Nuclei (%)” value [1, 3] was 12% and 7%. For the same compound, the “Population Tubulin-Different-Phenotype (%)” value [1, 3] was 32% and 13%, the “Total Cell Count” value [1, 3] was 440 and 522 and the “Population Apoptotic (%)” value [1, 4] was 50% and 43%. For the same compound, the “Population Fragmented Nuclei (%)” value [1, 4] was 6% and 7%, the “Population Healthy Nuclei (%)” value [1, 4] was 71% and 78% and the “Population Hoechst High Intensity Objects (%)” value [1, 4] was 13% and 16%. For the same compound, the “Population Membrane Permeable-Phenotype (%)” value [1, 4] was 0%, the “Population Mitochondria Different-Phenotype (%)” value [1, 4] was 69% and 77% and the “Population Mitotic Cells (%)” value [1, 4] was 50% and 56%. The “Population Normal (%)” value [1, 4] was 86% and 83%, the “Population Pyknosed Nuclei (%)” value [1, 4] was 22% and 13% and the “Population Tubulin-Different-Phenotype (%)” value [1, 4] was 55% and 40%. The “Total Cell Count” value [1, 4] was 311 and 279, the “Population Apoptotic (%)” value [1, 5] was 23% and 25% and the “Population Fragmented Nuclei (%)” value [1, 5] was 8% and 7%. The “Population Healthy Nuclei (%)” value [1, 5] was 78% and 82%, the “Population Hoechst High Intensity Objects (%)” value [1, 5] was 5% and 3% and the “Population Membrane Permeable-Phenotype (%)” value [1, 5] was 0%. For the same compound, the “Population Mitochondria Different-Phenotype (%)” value [1, 5] was 27% and 29%, the “Population Mitotic Cells (%)” value [1, 5] was 76% and 74% and the “Population Normal (%)” value [1, 5] was 94% and 96%. For the same compound, the “Population Pyknosed Nuclei (%)” value [1, 5] was 12% and 9%, the “Population Tubulin-Different-Phenotype (%)” value [1, 5] was 25% and 9% and the “Total Cell Count” value [1, 5] was 545 and 608. For the same compound, the “Population Apoptotic (%)” value [1, 6] was 64% and 46%, the “Population Fragmented Nuclei (%)” value [1, 6] was 8% and 11% and the “Population Healthy Nuclei (%)” value [1, 6] was 79% and 74%. For the same compound, the “Population Hoechst High Intensity Objects (%)” value [1, 6] was 8% and 10%, the “Population Membrane Permeable-Phenotype (%)” value [1, 6] was 0% and the “Population Mitochondria Different-Phenotype (%)” value [1, 6] was 58% and 59%. The “Population Mitotic Cells (%)” value [1, 6] was 35% and 53%, the “Population Normal (%)” value [1, 6] was 91% and 89% and the “Population Pyknosed Nuclei (%)” value [1, 6] was 12% and 13%. For the same compound, the “Population Tubulin-Different-Phenotype (%)” value [1, 6] was 49% and 28%, the “Total Cell Count” value [1, 6] was 384 and 354 and the “Population Apoptotic (%)” value [1, 7] was 22% and 23%. For the same compound, the “Population Fragmented Nuclei (%)” value [1, 7] was 10%, the “Population Healthy Nuclei (%)” value [1, 7] was 81% and 83% and the “Population Hoechst High Intensity Objects (%)” value [1, 7] was 3% and 1%. For the same compound, the “Population Membrane Permeable-Phenotype (%)” value [1, 7] was 1%, the “Population Mitochondria Different-Phenotype (%)” value [1, 7] was 23% and 14% and the “Population Mitotic Cells (%)” value [1, 7] was 77% and 76%. The “Population Normal (%)” value [1, 7] was 96% and 98%, the “Population Pyknosed Nuclei (%)” value [1, 7] was 8% and 5% and the “Population Tubulin-Different-Phenotype (%)” value [1, 7] was 14% and 10%. For the same compound, the “Total Cell Count” value [1, 7] was 865 and 882, the “Population Apoptotic (%)” value [1, 8] was 32% and 30% and the “Population Fragmented Nuclei (%)” value [1, 8] was 10% and 13%. The “Population Healthy Nuclei (%)” value [1, 8] was 79% and 78%, the “Population Hoechst High Intensity Objects (%)” value [1, 8] was 10% and 5% and the “Population Membrane Permeable-Phenotype (%)” value [1, 8] was 0%. The “Population Mitochondria Different-Phenotype (%)” value [1, 8] was 50% and 37%, the “Population Mitotic Cells (%)” value [1, 8] was 67% and 69% and the “Population Normal (%)” value [1, 8] was 89% and 94%. The “Population Pyknosed Nuclei (%)” value [1, 8] was 9% and 8%, the “Population Tubulin-Different-Phenotype (%)” value [1, 8] was 28% and 18% and the “Total Cell Count” value [1, 8] was 506 and 595. For the same compound, the “Population Apoptotic (%)” value [2, 3] was 72% and 100%, the “Population Fragmented Nuclei (%)” value [2, 3] was 27% and 16% and the “Population Healthy Nuclei (%)” value [2, 3] was 62% and 77%. The “Population Hoechst High Intensity Objects (%)” value [2, 3] was 2% and 1%, the “Population Membrane Permeable-Phenotype (%)” value [2, 3] was 3% and 4% and the “Population Mitochondria Different-Phenotype (%)” value [2, 3] was 2% and 0%. For the same compound, the “Population Normal (%)” value [2, 3] was 97% and 98%, the “Population Pyknosed Nuclei (%)” value [2, 3] was 10% and 5% and the “Population Tubulin-Different-Phenotype (%)” value [2, 3] was 0% and 2%. For the same compound, the “Total Cell Count” value [2, 3] was 177 and 114, the “Population Apoptotic (%)” value [2, 4] was 90% and 100% and the “Population Fragmented Nuclei (%)” value [2, 4] was 31% and 20%. The “Population Healthy Nuclei (%)” value [2, 4] was 60% and 73%, the “Population Hoechst High Intensity Objects (%)” value [2, 4] was 2% and 0% and the “Population Membrane Permeable-Phenotype (%)” value [2, 4] was 10%. For the same compound, the “Population Mitochondria Different-Phenotype (%)” value [2, 4] was 6% and 8%, the “Population Mitotic Cells (%)” value [2, 4] was 10% and 0% and the “Population Normal (%)” value [2, 4] was 97% and 100%. The “Population Pyknosed Nuclei (%)” value [2, 4] was 7% and 5%, the “Population Tubulin-Different-Phenotype (%)” value [2, 4] was 6% and the “Total Cell Count” value [2, 4] was 262 and 134. The “Population Apoptotic (%)” value [2, 5] was 63% and 66%, the “Population Fragmented Nuclei (%)” value [2, 5] was 32% and 15% and the “Population Healthy Nuclei (%)” value [2, 5] was 57% and 77%. The “Population Hoechst High Intensity Objects (%)” value [2, 5] was 1% and 0%, the “Population Membrane Permeable-Phenotype (%)” value [2, 5] was 5% and 2% and the “Population Mitochondria Different-Phenotype (%)” value [2, 5] was 2%. For the same compound, the “Population Mitotic Cells (%)” value [2, 5] was 36% and 33%, the “Population Normal (%)” value [2, 5] was 98% and 99% and the “Population Pyknosed Nuclei (%)” value [2, 5] was 9% and 6%. The “Population Tubulin-Different-Phenotype (%)” value [2, 5] was 3% and 1%.
